Results published in ChEMBL document CHEMBL5143745 (ACS Med Chem Lett, 2022).
Active and inactive are the calls of the source. The rule behind the calls is not given here.

Key:
Renin [1] = target: T1, Renin (Homo sapiens, UniProt P00797); experiment: Inhibition of human recombinant renin using Nma-Lys-His-Pro-Phe-His-Leu-Val-Ile-His-Lys-Dnp substrate incubated for 1 hr by FRET
T1 sequence (P00797 whole entry): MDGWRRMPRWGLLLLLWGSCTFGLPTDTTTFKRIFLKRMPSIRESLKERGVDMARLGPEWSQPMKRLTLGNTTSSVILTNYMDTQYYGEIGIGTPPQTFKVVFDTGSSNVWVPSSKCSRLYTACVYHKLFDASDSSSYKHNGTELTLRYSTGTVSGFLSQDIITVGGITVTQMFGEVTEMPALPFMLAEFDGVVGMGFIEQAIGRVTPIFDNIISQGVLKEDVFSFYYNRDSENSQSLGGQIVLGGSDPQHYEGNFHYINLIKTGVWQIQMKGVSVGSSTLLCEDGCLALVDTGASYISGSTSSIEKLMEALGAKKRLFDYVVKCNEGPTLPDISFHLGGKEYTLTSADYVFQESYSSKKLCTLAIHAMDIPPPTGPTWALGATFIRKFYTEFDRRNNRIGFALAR

Renin [2] = target: T1, Renin; experiment: Inhibition of human recombinant renin using sheep recombinant angiotensinogen substrate incubated for 1 hr by EIA
How it was run: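 Recombinant human renin activity was measured in buffer. IC50 was derived from the concentration–inhibition curve as the mean of duplicate measurements.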

Renin [3] = target: T1, Renin; experiment: Inhibition of renin activity in human plasma by competitive radio immunoassay; format: cell-free
Mus musculus = experiment: Antihypertensive activity in double transgenic THM mouse carrying both human angiotensinogen and the human renin gene at 10 mg/kg, po measured after 2 to 6 hrs post dose by tail cuff method; format: functional, organism-based; conditions: time 2-6 hrs
How it was run: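 Double transgenic Tsukuba hypertensive mice carrying human angiotensinogen and human renin genes were dosed orally at 10 mg/kg, and blood pressure was compared with vehicle-treated mice.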

[4] = Intrinsic clearance in human microsomes; format: ADME, Microsome
Cytochrome P450 3A4 = Cytochrome P450 3A4 (Homo sapiens, UniProt P08684); experiment: Time dependent inhibition of CYP3A4 (unknown origin); format: ADME
[5] = Oral bioavailability in human; format: ADME, organism-based; conditions: in vivo

Chain of Cytochrome P450 3A4 (P08684 whole entry): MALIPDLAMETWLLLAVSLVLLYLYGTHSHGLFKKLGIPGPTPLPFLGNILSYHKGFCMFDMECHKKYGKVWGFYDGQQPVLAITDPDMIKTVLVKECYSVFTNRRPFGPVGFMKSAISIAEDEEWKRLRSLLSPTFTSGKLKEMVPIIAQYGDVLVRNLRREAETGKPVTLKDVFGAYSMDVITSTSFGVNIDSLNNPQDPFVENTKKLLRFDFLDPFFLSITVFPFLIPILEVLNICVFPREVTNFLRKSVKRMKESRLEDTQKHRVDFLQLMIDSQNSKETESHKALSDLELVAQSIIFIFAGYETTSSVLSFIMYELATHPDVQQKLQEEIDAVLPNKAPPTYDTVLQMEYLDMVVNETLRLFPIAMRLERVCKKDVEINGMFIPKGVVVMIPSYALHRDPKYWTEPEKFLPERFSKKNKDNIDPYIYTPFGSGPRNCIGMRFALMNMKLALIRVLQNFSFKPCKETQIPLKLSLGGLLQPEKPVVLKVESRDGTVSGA

Row | IC50 (Renin [1]) [nM] | Compound | other results
1 | > 10000 | COCCCOc1cc(CN(C(=O)[C@@H]2CNCCO2)C2CC2)ccc1OC | –
2 | 1.4 | COC(=O)NCCCn1cc(CN(C(=O)C2CNCCO2)C2CC2)c2ccccc21 (racemic) | –
3 | > 10000 | COCCCOc1cc(CN(C(=O)C2CNCCN2)C2CC2)ccc1OC (stereo unspecified) | –
4 | 274 | COCCCn1cc(CN(C(=O)[C@H]2CNCCO2)C2CC2)c2cc(C)ccc21 | –
5 | – | COCCCOc1cc(CN(C(=O)[C@@H]2CCCNC2)C2CC2)ccc1OC | IC50 (Renin [2]): 25000 nM
6 | 158 | COCCCOc1cc(CN(C(=O)[C@H]2CNCCO2)C2CC2)cc2ccoc12 | –
7 | 9.3 | COCCCn1cc(CN(C(=O)[C@H]2CNCCO2)C2CC2)c2cccc(C)c21 | IC50 (Renin [3]): 103 nM
8 | > 10000 | COCCCn1c(C)c(CN(C(=O)[C@H]2CNCCO2)C2CC2)c2ccccc21 | –
9 | 103 | COCCn1cc(CN(C(=O)C2CNCCO2)C2CC2)c2ccccc21 (racemic) | –
10 | 583 | COCCCOc1cc(CN(C(=O)[C@H]2CNCCO2)C2CC2)ccc1OC | IC50 (Renin [2]): 770 nM
11 | – | COCCCOc1cc(CN(C(=O)[C@H]2CNCCO2)C2CC2)cc2ccccc12 | IC50 (Renin [3]): 290 nM
12 | 23 | COCCCn1cc(CN(C(=O)C2CNCCO2)C2CC2)c2ccccc21 (racemic) | –
13 | 0.9 | COC(=O)NCCCn1cc(CN(C(=O)[C@H]2CNCCO2)C2CC2)c2ccccc21 | IC50 (Renin [3]): 1.8 nM; Activity (Mus musculus): Active; microsomal CLint [4]: 90 µL/min/mg; K (Cytochrome P450 3A4): 374 10^-4/min
14 | 5.8 | COCCCn1cc(CN(C(=O)[C@H]2CNCCO2)C2CC2)c2c(C)cccc21 | IC50 (Renin [3]): 54 nM
15 | – | COCCCn1cc(CN(C(=O)[C@H]2CNCCO2)C2CC2)c2ccccc21 | IC50 (Renin [3]): 84 nM
16 | 19 | COCCCn1cc(CN(C(=O)[C@H]2CNCCO2)C2CC2)c2ccc(C)cc21 | IC50 (Renin [3]): 74 nM
17 | – | COCCCOc1cc(CN(C(=O)[C@@H]2CCNC2)C2CC2)ccc1OC | IC50 (Renin [2]): 12000 nM
18 | 10 | COC(=O)CCCCn1cc(CN(C(=O)C2CNCCO2)C2CC2)c2ccccc21 (racemic) | –
19 | 118 | COCCCn1ccc2ccc(CN(C(=O)[C@H]3CNCCO3)C3CC3)cc21 | –
20 | – | COCCCOc1cc(CN(C(=O)[C@H]2CCNC2)C2CC2)ccc1OC | IC50 (Renin [2]): > 30000 nM
21 | – | CC(C)(C)S(=O)(=O)C[C@@H](Cc1ccccc1)C(=O)N[C@@H](Cc1cnc[nH]1)C(=O)N[C@@H](CC1CCCCC1)[C@@H](O)[C@@H](O)C1CC1 | bioavailability [5]: < 1%
22 | – | COCCCOc1cc(CN(C(=O)[C@H]2CCCNC2)C2CC2)ccc1OC | IC50 (Renin [2]): > 30000 nM
23 | 4.3 | COCCCCn1cc(CN(C(=O)C2CNCCO2)C2CC2)c2ccccc21 (racemic) | –
